Data taken from ChEMBL document CHEMBL4007456, “Heterocyclyl Tetracyclines. 1. 7-Trifluoromethyl-8-Pyrrolidinyltetracyclines: Potent, Broad Spectrum Antibacterial Agents with Enhanced Activity against Pseudomonas aeruginosa” (2017).
In brackets after ≈: the same amount, converted by molar mass. Activity calls are given as the source filed them. The calls are words filed in the database; no cut-off is given here.

Key:
[1] = system: Staphylococcus aureus; experiment: Antibacterial activity against gram-positive Staphylococcus aureus SA101 by CLSI method; type: functional
Outline: (§1)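 Broth microdilution MIC per CLSI in cation-adjusted Mueller Hinton broth, prepared fresh and held at 4 °C. Defibrinated horse blood added where appropriate. Compounds serially diluted in sterile deionized water. Strains from ATCC unless otherwise noted. Runs accepted when comparator antibiotics fell within QC ranges for ATCC quality control strains.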

[2] = system: Pseudomonas aeruginosa; experiment: Antibacterial activity against gram-negative Pseudomonas aeruginosa PA169 by CLSI method; type: functional
Outline: (§2)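 Defibrinated horse blood added where appropriate. Compounds serially diluted in sterile deionized water. Strains from ATCC unless otherwise noted. Runs accepted when comparator antibiotics fell within QC ranges for ATCC quality control strains.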

[3] = system: Proteus mirabilis; experiment: Antibacterial activity against gram-negative Proteus mirabilis PM122 by CLSI method; type: functional; outline: as §2
[4] = system: Staphylococcus aureus; experiment: Antibacterial activity against gram-positive Staphylococcus aureus SA161 harboring tet(M) by CLSI method; type: functional
Outline: (§3)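 CLSI broth microdilution MIC in fresh cation-adjusted Mueller Hinton broth, supplemented with defibrinated horse blood where appropriate. Compounds serially diluted in sterile deionized water. Runs accepted when comparator antibiotics against ATCC quality-control strains fell within recommended ranges.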

[5] = system: Escherichia coli; experiment: Antibacterial activity against gram-negative Escherichia coli EC107 by CLSI method; type: functional; outline: as §1
[6] = system: Enterococcus faecalis; experiment: Antibacterial activity against gram-positive Enterococcus faecalis EF159 harboring tet(M) by CLSI method; type: functional; outline: as §3
[7] = system: Stenotrophomonas maltophilia; experiment: Antibacterial activity against gram-negative Stenotrophomonas maltophilia SM256 by CLSI method; type: functional; outline: as §1
[8] = system: Streptococcus pneumoniae; experiment: Antibacterial activity against gram-positive Streptococcus pneumoniae SP160 harboring tet(M) by CLSI method; type: functional; outline: as §3
[9] = system: Acinetobacter baumannii; experiment: Antibacterial activity against gram-negative Acinetobacter baumannii AB250 by CLSI method; type: functional; outline: as §1
[10] = system: Escherichia coli; experiment: Antibacterial activity against gram-negative Escherichia coli EC155 harboring tet(A) by CLSI method; type: functional; outline: as §3
[11] = system: Streptococcus pneumoniae; experiment: Antibacterial activity against gram-positive Streptococcus pneumoniae SP193 by CLSI method; type: functional; outline: as §1
[12] = system: Klebsiella pneumoniae; experiment: Antibacterial activity against gram-negative Klebsiella pneumoniae KP153 harboring tet(A) by CLSI method; type: functional; outline: as §3
[13] = system: Burkholderia cenocepacia; experiment: Antibacterial activity against gram-negative Burkholderia cenocepacia BC240 by CLSI method; type: functional; outline: as §2
[14] = system: Klebsiella pneumoniae; experiment: Antibacterial activity against gram-negative Klebsiella pneumoniae KP194 by CLSI method; type: functional; outline: as §1
[15] = system: Staphylococcus aureus; experiment: Antibacterial activity against gram-positive Staphylococcus aureus SA158 harboring tet(K) by CLSI method; type: functional; outline: as §3
[16] = system: Pseudomonas aeruginosa; experiment: Antibacterial activity against Pseudomonas aeruginosa PA1145 in BALB/c mouse model of lung infection administered intranasally as bid for 2 to 12 hrs of post-infection measured after 24 hrs; type: functional
Outline: (§4)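 Female BALB/c mice (18–20 g) infected intranasally with ~2 x 10^7 CFU/mouse P. aeruginosa PA1145 (cystic fibrosis isolate) under light anesthesia. Dosing at 2 and 12 h post-infection, IV (compound, tigecycline, amikacin) or intranasal (tobramycin); n = 6 per group. Lungs harvested 24 h after treatment start, homogenized, plated on MacConkey agar, 37 °C overnight; CFU/g lung; Mann-Whitney vs T = 0 h or 24 h controls.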

[17] = system: Pseudomonas aeruginosa; experiment: Antibacterial activity against Pseudomonas aeruginosa PA1145 in BALB/c mouse model of lung infection assessed as reduction in log10CFU per gram of lung at 40 mg/kg, in bid administered 2 to 12 hrs of post-infection measured after 24 hrs relative to untreated control; type: functional, organism-based; outline: as §4
[18] = system: Pseudomonas aeruginosa; experiment: Antibacterial activity against Pseudomonas aeruginosa PA1145 in BALB/c mouse model of lung infection assessed as reduction in log10CFU per gram of lung at 40 mg/kg, iv bid administered 2 to 12 hrs of post-infection measured after 24 hrs relative to untreated control; type: functional
Outline: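 Female BALB/c mice, 18 to 20 g, infected intranasally under light anesthesia with ~ 2 x 10^7 CFU/mouse of P. aeruginosa PA1145 (cystic fibrosis isolate) in 0.05 mL. Treatment at 2 and 12 h post-infection, IV, or intranasally for tobramycin; n = 6 per group. Lungs harvested 24 h after treatment began, homogenized, plated on MacConkey medium, incubated overnight at 37 °C in 5% CO2. CFU per gram lung compared with T = 24 h untreated control.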

[19] = system: Pseudomonas aeruginosa; experiment: Antibacterial activity against Pseudomonas aeruginosa PA1145 in BALB/c mouse model of lung infection administered as iv bid for 2 to 12 hrs of post-infection measured after 24 hrs; type: functional; outline: as §4
[20] = system: Klebsiella pneumoniae; experiment: Antibacterial activity against gram-negative Klebsiella pneumoniae KP457 harboring blacTX-M-15 extended spectrum beta-lactamase gene by CLSI method; type: functional; outline: as §3
[21] = system: Enterococcus faecalis; experiment: Antibacterial activity against gram-positive Enterococcus faecalis EFs327 harboring tet(M) by CLSI method; type: functional; outline: as §3
[22] = system: Proteus mirabilis; experiment: Antibacterial activity against gram-negative Proteus mirabilis PM385 by CLSI method; type: functional; outline: as §1
[23] = system: Enterobacter cloacae; experiment: Antibacterial activity against gram-negative Enterobacter cloacae EC1603 harboring tet(A) by CLSI method; type: functional; outline: as §3
[24] = system: Pseudomonas aeruginosa; experiment: Antibacterial activity against gram-negative Pseudomonas aeruginosa PA555 by CLSI method; type: functional; outline: as §1
[25] = system: Enterococcus faecium; experiment: Antibacterial activity against gram-positive Enterococcus faecium EFm404 harboring tet(M) by CLSI method; type: functional; outline: as §3

SMILES	MIC [1] [µg/mL]	MIC [2] [µg/mL]	MIC [3] [µg/mL]	MIC [4] [µg/mL]	MIC [5] [µg/mL]	MIC [6] [µg/mL]	MIC [7] [µg/mL]	MIC [8] [µg/mL]	MIC [9] [µg/mL]	MIC [10] [µg/mL]	MIC [11] [µg/mL]	MIC [12] [µg/mL]	MIC [13] [µg/mL]	MIC [14] [µg/mL]	MIC [15] [µg/mL]	Activity [18] [deltalog10CFU]	MIC [19] [µg/mL]	further results
CN1CCCCCC1c1cc(O)c2c(c1Cl)C[C@H]1C[C@H]3[C@H](N(C)C)C(O)=C(C(N)=O)C(=O)[C@@]3(O)C(O)=C1C2=O (stereo not given in full)	0.25 (≈ 0.446 µM)	32 (≈ 57.1 µM)	4 (≈ 7.14 µM)	2 (≈ 3.57 µM)	0.0625 (≈ 0.112 µM)	2 (≈ 3.57 µM)	0.5 (≈ 0.893 µM)	0.5 (≈ 0.893 µM)	2 (≈ 3.57 µM)	2 (≈ 3.57 µM)	≤ 0.0156	1 (≈ 1.79 µM)	8 (≈ 14.3 µM)	16 (≈ 28.6 µM)	0.0313 (≈ 0.0559 µM)	–	–	–
CN1CCCC1c1cc(O)c2c(c1Cl)C[C@H]1C[C@H]3[C@H](N(C)C)C(O)=C(C(N)=O)C(=O)[C@@]3(O)C(O)=C1C2=O (stereo not given in full)	0.125 (≈ 0.235 µM)	16 (≈ 30.1 µM)	0.5 (≈ 0.94 µM)	1 (≈ 1.88 µM)	≤ 0.0156	1 (≈ 1.88 µM)	0.125 (≈ 0.235 µM)	0.5 (≈ 0.94 µM)	0.5 (≈ 0.94 µM)	1 (≈ 1.88 µM)	≤ 0.0156	0.5 (≈ 0.94 µM)	8 (≈ 15 µM)	8 (≈ 15 µM)	≤ 0.0156	–	–	–
NC[C@H]1O[C@H](O[C@H]2[C@H](O)[C@@H](O[C@H]3O[C@H](CO)[C@@H](O)[C@H](N)[C@H]3O)[C@H](N)C[C@@H]2N)[C@H](N)C[C@@H]1O [TOBRAMYCIN]	–	–	–	–	–	–	–	–	–	–	–	–	–	–	–	–	–	MIC [16]: 1 µg/mL (≈ 2.14 µM); Activity [17]: inactive
NCC[C@H](O)C(=O)N[C@@H]1C[C@H](N)[C@@H](O[C@H]2O[C@H](CN)[C@@H](O)[C@H](O)[C@H]2O)[C@H](O)[C@H]1O[C@H]1O[C@H](CO)[C@@H](O)[C@H](N)[C@H]1O [AMIKACIN]	–	–	–	–	–	–	–	–	–	–	–	–	–	–	–	3.6	4 (≈ 6.83 µM)	–
CN(C)c1cc(NC(=O)CNC(C)(C)C)c(O)c2c1C[C@H]1C[C@H]3[C@H](N(C)C)C(O)=C(C(N)=O)C(=O)[C@@]3(O)C(O)=C1C2=O [TIGECYCLINE]	0.0625 (≈ 0.107 µM)	–	–	0.125 (≈ 0.213 µM)	0.125 (≈ 0.213 µM)	–	2 (≈ 3.41 µM)	0.0156 (≈ 0.0266 µM)	8 (≈ 13.7 µM)	1 (≈ 1.71 µM)	–	–	16 (≈ 27.3 µM)	–	0.125 (≈ 0.213 µM)	4.2	16 (≈ 27.3 µM)	MIC [20]: 1 µg/mL (≈ 1.71 µM); MIC [21]: 0.125 µg/mL (≈ 0.213 µM); MIC [22]: 4 µg/mL (≈ 6.83 µM); MIC [23]: 4 µg/mL (≈ 6.83 µM); MIC [24]: 16 µg/mL (≈ 27.3 µM); MIC [25]: 0.0312 µg/mL (≈ 0.0533 µM)
CN(C)[C@@H]1C(O)=C(C(N)=O)C(=O)[C@@]2(O)C(O)=C3C(=O)c4c(O)cc(-c5cccnc5)c(Cl)c4C[C@H]3C[C@@H]12	0.125 (≈ 0.238 µM)	> 32	16 (≈ 30.4 µM)	1 (≈ 1.9 µM)	2 (≈ 3.8 µM)	1 (≈ 1.9 µM)	2 (≈ 3.8 µM)	8 (≈ 15.2 µM)	> 32	> 32	0.25 (≈ 0.475 µM)	> 32	8 (≈ 15.2 µM)	–	0.125 (≈ 0.238 µM)	–	–	–
